pIC50: −log10 of the molar value.
Columns and labels:
[1] = test system: Rattus norvegicus; assay: Antiinflammatory activity in rat assessed as inhibition of carrageenan-induced paw edema at 0.01 mmol/kg, po after 3 hrs relative to control; assay type: functional; parameters: scale not given: the % may be the effect or the level left
Method in brief: (§1)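 Rats were given an oral gavage suspension in 1% methylcellulose, at doses equimolar to the parent NSAID: 0.71, 0.32 or 0.01 mmol/kg. Controls received an equal volume of vehicle. Carrageenan-induced paw edema was read 3 h after dosing. Activity is the % decrease in the inflammatory response versus the vehicle group.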

[2] = test system: Rattus norvegicus; assay: Ulcerogenic effect in rat assessed as gastric ulcer overall length at 0.08 mmol/kg, po administered for 6 hrs; assay type: toxicity, organism-based, Stomach; conditions: in vivo
Method in brief: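 Rats were fasted 24 h with water allowed, then dosed orally at 0.08 mmol/kg as a suspension in 1% methylcellulose. Controls received vehicle. After 6 h, animals were killed by CO2 and stomachs opened along the greater curvature, rinsed and kept on ice. Each ulcer was measured along its greatest length under a magnifier. Ulcer index is the total ulcer length per stomach averaged over n = 4, ±SEM.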

[3] = test system: Rattus norvegicus; assay: Antiinflammatory activity in rat assessed as inhibition of carrageenan-induced paw edema at 0.32 mmol/kg, po after 3 hrs relative to control; assay type: functional; parameters: scale not given: the % may be the effect or the level left; method in brief: as §1
[4] = test system: Rattus norvegicus; assay: Antiinflammatory activity in po dosed rat assessed as inhibition of carrageenan-induced paw edema after 3 hrs; assay type: functional; conditions: read-out: ID50 (the source's name); method in brief: as §1
[5] = Lipophilicity, log P of the compound; assay type: physicochemical; conditions: octanol/water
Method in brief: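 Log P is a theoretical n-octanol/water distribution coefficient, calculated rather than measured.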

[6] = biological target: T1, Prostaglandin G/H synthase 1 (Ovis aries, UniProt P05979); assay: Inhibition of ovine COX1
T1 sequence (P05979 whole entry): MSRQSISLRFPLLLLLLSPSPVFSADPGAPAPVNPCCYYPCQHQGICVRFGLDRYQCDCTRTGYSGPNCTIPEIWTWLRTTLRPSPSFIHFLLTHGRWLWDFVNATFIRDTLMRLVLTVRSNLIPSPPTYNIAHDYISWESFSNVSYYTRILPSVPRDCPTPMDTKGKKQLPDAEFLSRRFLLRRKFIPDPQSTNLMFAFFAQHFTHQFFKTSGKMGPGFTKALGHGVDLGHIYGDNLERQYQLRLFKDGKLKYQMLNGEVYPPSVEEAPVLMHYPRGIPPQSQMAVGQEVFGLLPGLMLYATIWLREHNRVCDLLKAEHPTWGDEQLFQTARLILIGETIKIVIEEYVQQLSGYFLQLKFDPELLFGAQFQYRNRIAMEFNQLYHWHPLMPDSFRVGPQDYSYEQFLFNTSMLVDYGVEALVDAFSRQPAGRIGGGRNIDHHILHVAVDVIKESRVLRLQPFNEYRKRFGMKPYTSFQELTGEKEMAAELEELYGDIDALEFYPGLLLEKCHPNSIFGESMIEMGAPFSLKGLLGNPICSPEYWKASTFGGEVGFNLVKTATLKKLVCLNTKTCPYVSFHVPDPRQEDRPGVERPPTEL
Method in brief: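 Ovine COX-1 was tested in a cyclooxygenase inhibitor screening kit, following the manufacturer's procedure. Deviation from the mean was <10%.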

[7] = test system: Rattus norvegicus; assay: Antiinflammatory activity in rat assessed as inhibition of carrageenan-induced paw edema at 0.71 mmol/kg, po after 3 hrs relative to control; assay type: functional; parameters: scale not given: the % may be the effect or the level left; method in brief: as §1
[8] = test system: Rattus norvegicus; assay: Ulcerogenic effect in rat assessed as gastric ulcer overall length at 1.4 mmol/kg, po administered for 6 hrs; assay type: toxicity, organism-based, Stomach; conditions: in vivo
Method in brief: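 Rats fasted 24 h with water allowed, then given a suspension in 1.2 mL 1% methylcellulose by gavage. Controls received vehicle. At 6 h, CO2 euthanasia. Stomachs were opened along the greater curvature, rinsed and put on ice. Ulcers were counted and measured under a magnifier (≤1 mm = 1, 1–2 mm = 2, >2 mm = length). Ulcer index = summed length per stomach averaged over n = 4, ±SEM.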

Row | SMILES | Activity [1] [%] | UI [2] [mm] | Activity [3] [%] | ED50 [4] [µmol/kg] | logP [5] | pIC50 [6] | Activity [7] [%] | UI [8] [mm]
1 | COc1ccc2c(c1)c(CC(=O)O)c(C)n2C(=O)c1ccc(Cl)cc1 [INDOMETHACIN] | 38.3 | 34.4 | – | – | – | – | – | –
2 | CC(C)Cc1ccc(C(C)C(=O)O)cc1 (stereo not given) [IBUPROFEN] | – | – | 50 | 300 | 3.7 | – | – | –
3 | COc1ccc2c(c1)c(CC(=O)Oc1ccc(CCO)cc1)c(C)n2C(=O)c1ccc(Cl)cc1 | 61.3 | 9.6 | – | – | – | < 4.00 | – | –
4 | CC(=O)Oc1ccccc1C(=O)Oc1ccc(CCO)cc1 | – | – | – | – | 2 | 7.52 | 58 | 2.6
5 | CC(=O)Oc1ccccc1C(=O)O [ASPIRIN] | – | – | – | 700 | 1.2 | – | 50 | 57.4
6 | CC(C)Cc1ccc(C(C)C(=O)Oc2ccc(CCO)cc2)cc1 (stereo not given) | – | – | 63 | – | 4.6 | 5.19 | – | 3.5
